Reference: ChEMBL document CHEMBL2046422, “Structure-activity relationship of nonacidic quinazolinone inhibitors of human microsomal prostaglandin synthase 1 (mPGES 1)” (J Med Chem, 2012)

Assays:
[1] = target: 5-lipoxygenase/FLAP (Homo sapiens) (UniProt P09917+P20292); assay: Inhibition of 5-lipoxygenase/FLAP in calcium ionophore-stimulated human whole blood assessed as residual 15(s)HETE level at 10 uM preincubated for 15 mins prior to calcium ionophore-stimulation measured after 15 mins by LC-MS/MS analysis; assay type: protein-complex assay
Method in brief: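 Heparinized human whole blood (500 μL) was preincubated with compound for 15 min at 37 °C. It was then stimulated with 20 μM calcium ionophore A23187 in autologous plasma for 15 min at 37 °C and chilled on ice for 5 min. Plasma was collected by centrifugation at 4 °C. Eicosanoids were recovered by liquid–liquid extraction with deuterated internal standards and quantified by LC-MS/MS (MRM). Levels are relative to vehicle-treated blood.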

[2] = target: T1, Prostaglandin G/H synthase 2 (Homo sapiens) (UniProt P35354); assay: Inhibition of COX2 in LPS-stimulated human whole blood assessed as residual PGF2alpha level at 100 uM preincubated for 15 mins prior to LPS-stimulation measured after 24 hrs by LC-MS/MS analysis relative to control
T1 sequence (whole entry): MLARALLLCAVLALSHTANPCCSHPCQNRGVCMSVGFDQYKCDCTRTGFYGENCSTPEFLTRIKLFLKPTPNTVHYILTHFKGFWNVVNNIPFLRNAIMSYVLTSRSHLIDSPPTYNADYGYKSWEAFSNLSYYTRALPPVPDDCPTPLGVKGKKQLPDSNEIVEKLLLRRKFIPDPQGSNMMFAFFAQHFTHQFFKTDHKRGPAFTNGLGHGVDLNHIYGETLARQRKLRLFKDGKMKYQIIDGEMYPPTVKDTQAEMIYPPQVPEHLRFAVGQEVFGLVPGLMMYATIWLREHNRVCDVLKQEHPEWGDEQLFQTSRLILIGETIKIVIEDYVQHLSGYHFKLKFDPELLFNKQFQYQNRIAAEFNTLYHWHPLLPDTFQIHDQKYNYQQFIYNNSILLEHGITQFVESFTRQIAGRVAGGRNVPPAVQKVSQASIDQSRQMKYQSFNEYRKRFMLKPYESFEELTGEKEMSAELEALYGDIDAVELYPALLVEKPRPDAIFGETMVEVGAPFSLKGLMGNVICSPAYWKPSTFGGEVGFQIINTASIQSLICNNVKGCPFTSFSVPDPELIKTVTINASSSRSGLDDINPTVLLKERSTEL
Method in brief: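 Human whole blood received compound in DMSO plus acetylsalicylic acid (10 μg/mL) to block COX-1, 15 min at 37 °C. LPS (10 μg/mL final) in autologous plasma was added to induce COX-2/mPGES-1, and blood was incubated 24 h at 37 °C. Samples were chilled on ice 5 min, and plasma prostaglandins were extracted by solid-phase extraction and quantified by LC-MS/MS. Values are relative to vehicle.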

HeLa = assay: Cytotoxicity against IL1beta and TNFalpha-stimulated human HeLa cells at 1 to 10 uM after 24 hrs by WST1 assay; assay type: cell-based
Method in brief: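 HeLa cells were seeded at 3 × 10³ per well and grown 24 h at 37 °C. They were then stimulated with IL-1β (1 ng/mL) + TNFα (5 ng/mL) while treated with compound at 1, 10 or 100 μM, or DMSO, for 24 h. WST-1 was added for 90–150 min and absorbance read at 450 nm against 620 nm. Viability is percent of DMSO control, SEM, n ≥ 3.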

[3] = target: T2, Prostaglandin E synthase (Homo sapiens) (UniProt O14684); assay: Inhibition of mPGES-1 in IL1beta and TNFalpha-stimulated human HeLa cells assessed as PGE2 level after 24 hrs by LC-MS/MS analysis; assay type: cell-based
T2 sequence (whole entry): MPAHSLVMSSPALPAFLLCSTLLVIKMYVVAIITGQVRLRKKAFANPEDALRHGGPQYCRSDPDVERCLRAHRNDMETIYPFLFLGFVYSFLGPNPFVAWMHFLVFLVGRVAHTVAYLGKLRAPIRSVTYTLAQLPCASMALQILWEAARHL
Method in brief: (§1)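 HeLa cells (2 × 10⁴) were grown 24 h at 37 °C. The medium was then replaced with IL-1β (1 ng/mL) + TNFα (5 ng/mL), or PBS for unstimulated controls, together with compound at 1, 10 or 100 μM, or DMSO, for 24 h at 37 °C. Supernatant PGE₂ was quantified by LC-MS/MS after solid-phase extraction with deuterated standards. Inhibition is percent of DMSO control corrected for unstimulated background, SEM, n ≥ 3.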

[4] = target: T1, Prostaglandin G/H synthase 2 (Homo sapiens); assay: Inhibition of human recombinant COX2-mediated PGE2 synthesis using PGH2 as substrate at 1 uM by LC-MS/MS analysis relative to control
Method in brief: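 Direct enzyme test with a COX inhibitor screening kit, run per the kit protocol: COX-1 was ovine, COX-2 human recombinant. […] Prostaglandins were quantified by LC-MS/MS after solid-phase extraction. Mean of n ≥ 3.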

[5] = target: T3, Prostaglandin E synthase (Mus musculus) (UniProt Q9JM51); assay: Inhibition of mPGES-1 derived from LPS stimulated mouse RAW264.7 cells microsomal fraction using PGH2 as substrate at 1 uM preincubated for 30 mins prior to substrate addition measured after 1 min by LC-MS/MS analysis relative to control
T3 sequence (whole entry): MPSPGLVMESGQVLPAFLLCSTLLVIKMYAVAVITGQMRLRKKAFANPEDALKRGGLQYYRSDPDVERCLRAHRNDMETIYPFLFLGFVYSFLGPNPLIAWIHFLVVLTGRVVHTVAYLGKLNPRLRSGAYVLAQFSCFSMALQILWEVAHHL
Method in brief: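 Microsomes came from RAW 264.7 cells stimulated with LPS for 16 h. They were prepared by sonication and ultracentrifugation in 0.1 M potassium phosphate, pH 7.4, with GSH and protease inhibitors, and resuspended with 2.5 mM GSH; protein was measured by Bradford. Compound was tested at the stated final concentration. PGE₂ was quantified by LC-MS/MS after solid-phase extraction with PGE₂-d₄/PGD₂-d₄ standards; SEM, n ≥ 3.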

[6] = target: T3, Prostaglandin E synthase (Mus musculus); assay: Inhibition of mPGES-1 derived from LPS stimulated mouse NIH3T3 cells microsomal fraction using PGH2 as substrate at 1 uM preincubated for 30 mins prior to substrate addition measured after 1 min by LC-MS/MS analysis relative to control
Prostaglandin E synthase = target: T4, Prostaglandin E synthase (Homo sapiens, UniProt O14684); assay: Inhibition of mPGES-1 derived from IL1beta and TNFalpha stimulated human HeLa cells microsomal fraction using PGH2 as substrate preincubated for 30 mins prior to substrate addition measured after 1 min by LC-MS/MS analysis
T4 sequence (O14684 whole entry): T2 sequence (whole entry)
Method in brief: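 Microsomes were pelleted by ultracentrifugation and resuspended in buffer with 2.5 mM GSH; protein was measured by Bradford. Screening used 1 μM final compound, and IC₅₀ (95% CI) came from increasing concentrations. PGE₂ was read by LC-MS/MS after solid-phase extraction with deuterated standards; n ≥ 3.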

[7] = target: T2, Prostaglandin E synthase (Homo sapiens); assay: Inhibition of mPGES-1 in IL1beta and TNFalpha-stimulated human HeLa cells assessed as PGE2 level at 1 uM after 24 hrs by LC-MS/MS analysis relative to isolated enzyme
[8] = target: T2, Prostaglandin E synthase (Homo sapiens); assay: Inhibition of mPGES-1 in IL1beta and TNFalpha-stimulated human HeLa cells assessed as PGE2 level at 10 uM after 24 hrs by LC-MS/MS analysis relative to control; assay type: cell-based; method in brief: as §1

SMILES: CCCc1nc2ccc(NC(=O)c3ccccc3Cl)cc2c(=O)n1Cc1ccc(-c2ccc(Cl)cc2)cc1
- Activity [1]: 93.8%
- Activity [2]: 234%
- Activity (HeLa): Non-toxic
- inhibition [3]: Dose-dependent effect
- inhibition [4]: < 0%
- inhibition [5]: 12.4%
- inhibition [6]: 17.1%

SMILES: CCCc1nc2ccc(NC(=O)c3c(F)cccc3Cl)cc2c(=O)n1Cc1cccc(Cl)c1
- Activity [1]: 111%
- Activity [2]: 97%
- Activity (HeLa): Non-toxic
- IC50 (Prostaglandin E synthase): 370 nM
- inhibition [3]: Dose-dependent effect
- inhibition [4]: < 0%
- inhibition [5]: -8.7%

SMILES: CCCc1nc2ccc(NC(=O)c3ccccc3Cl)cc2c(=O)n1Cc1cccc(Cl)c1
- Activity [1]: 90.3%
- Activity [2]: 81.3%
- Activity (HeLa): Non-toxic
- IC50 (Prostaglandin E synthase): 360 nM
- inhibition [3]: Dose-dependent effect
- inhibition [4]: < 0%
- inhibition [5]: 9.5%
- inhibition [6]: -0.8%

SMILES: CCCc1nc2ccc(NC(=O)c3ccccc3Cl)cc2c(=O)n1Cc1ccc(-c2cccc(Cl)c2)cc1
- Activity [1]: 83.1%
- Activity [2]: 94.2%
- IC50 (Prostaglandin E synthase): 130 nM
- inhibition [3]: Dose-dependent effect
- inhibition [4]: 6.7%
- inhibition [5]: 8.4%
- inhibition [6]: 10.7%

SMILES: CCCc1nc2ccc(NC(=O)c3ccccc3Cl)cc2c(=O)n1Cc1ccc(-c2cccc(OC)c2)cc1
- Activity [1]: 80%
- potency shift [7]: 28%
- Activity [2]: 92.5%
- Activity (HeLa): Non-toxic
- IC50 (Prostaglandin E synthase): 210 nM
- inhibition [3]: Dose-dependent effect
- inhibition [4]: 2.5%
- inhibition [8]: 97%
- inhibition [5]: 15.3%
- inhibition [6]: 4.6%

SMILES: CCCc1nc2ccc(NC(=O)c3ccccc3C)cc2c(=O)n1Cc1cccc(Cl)c1
- Activity [1]: 83.4%
- Activity [2]: 93.8%
- Activity (HeLa): Non-toxic
- IC50 (Prostaglandin E synthase): 260 nM
- inhibition [3]: Dose-dependent effect
- inhibition [4]: < 0%
- inhibition [5]: 6%
- inhibition [6]: 0.9%

SMILES: CCCc1nc2ccc(NC(=O)c3ccccc3Cl)cc2c(=O)n1Cc1ccc(-c2ccccc2)cc1
- Activity [1]: 94.2%
- Activity [2]: 92.6%
- Activity (HeLa): Non-toxic
- IC50 (Prostaglandin E synthase): 220 nM
- inhibition [3]: Dose-dependent effect
- inhibition [4]: 5.8%
- inhibition [8]: 70%
- inhibition [5]: 11.8%
- inhibition [6]: 20.3%
